Measured values published in ChEMBL document CHEMBL5058577, “EUbOPEN Chemogenomics Library 2 (Multiplex)” (2022).

Tested on: U2OS
Assay: Multiplex assay against U2OS
Format: toxicity, cell-based
Conditions: human
Outline: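 Cells stained live at seeding with Hoechst33342, BioTracker Green Microtubule Cytoskeleton Dye, MitoTracker Red and Annexin V Alexa Fluor 680 were imaged on a CQ1 microscope at 37°C and 5% CO2 after compound addition. Their classification by CellPathfinder machine-learning gating ran from Hoechst high-intensity objects versus normal cells, to healthy, pyknosed or fragmented nuclei among normal cells, to mitotic or apoptotic among pyknosed cells. Tubulin, mitochondrial-mass and membrane-permeability phenotypes are per cents of healthy-nucleus cells.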

[1] = 12 h, 1 µM, compound concentration 1 uM, replicate 1
[2] = 12 h, 1 µM, compound concentration 1 uM, replicate 2
[3] = 12 h, 10 µM, compound concentration 10 uM, replicate 1
[4] = 12 h, 10 µM, compound concentration 10 uM, replicate 2
[5] = 24 h, 1 µM, compound concentration 1 uM, replicate 1
[6] = 24 h, 1 µM, compound concentration 1 uM, replicate 2
[7] = 24 h, 10 µM, compound concentration 10 uM, replicate 1
[8] = 24 h, 10 µM, compound concentration 10 uM, replicate 2
[9] = 48 h, 1 µM, compound concentration 1 uM, replicate 1
[10] = 48 h, 1 µM, compound concentration 1 uM, replicate 2
[11] = 48 h, 10 µM, compound concentration 10 uM, replicate 1
[12] = 48 h, 10 µM, compound concentration 10 uM, replicate 2

## Br.CS(=O)(=O)Nc1c(O)ccc2c1CCCC2C1=NCCN1 (centres undefined)
[1]
  Population Apoptotic (%): 63%
  Population Fragmented Nuclei (%): 20%
  Population Healthy Nuclei (%): 75%
  Population Hoechst High Intensity Objects (%): 2%
  Population Membrane Permeable-Phenotype (%): 3%
  Population Mitochondria Different-Phenotype (%): 2%
  Population Mitotic Cells (%): 36%
  Population Normal (%): 97%
  Population Pyknosed Nuclei (%): 3%
  Population Tubulin-Different-Phenotype (%): 2%
  Total Cell Count: 288
[2]
  Population Apoptotic (%): 80%
  Population Fragmented Nuclei (%): 13%
  Population Healthy Nuclei (%): 82%
  Population Hoechst High Intensity Objects (%): 0%
  Population Membrane Permeable-Phenotype (%): 5%
  Population Mitochondria Different-Phenotype (%): 1%
  Population Mitotic Cells (%): 20%
  Population Normal (%): 100%
  Population Tubulin-Different-Phenotype (%): 1%
  Total Cell Count: 151
[3]
  Population Apoptotic (%): 69%
  Population Fragmented Nuclei (%): 36%
  Population Healthy Nuclei (%): 57%
  Population Hoechst High Intensity Objects (%): 1%
  Population Membrane Permeable-Phenotype (%): 8%
  Population Mitochondria Different-Phenotype (%): 0%
  Population Mitotic Cells (%): 30%
  Population Normal (%): 98%
  Population Pyknosed Nuclei (%): 6%
  Population Tubulin-Different-Phenotype (%): 1%
  Total Cell Count: 215
[4]
  Population Apoptotic (%): 100%
  Population Fragmented Nuclei (%): 22%
  Population Healthy Nuclei (%): 75%
  Population Hoechst High Intensity Objects (%): 0%
  Population Membrane Permeable-Phenotype (%): 6%
  Population Mitochondria Different-Phenotype (%): 6%
  Population Mitotic Cells (%): 0%
  Population Normal (%): 100%
  Population Pyknosed Nuclei (%): 2%
  Total Cell Count: 84
[5]
  Population Apoptotic (%): 76%
  Population Fragmented Nuclei (%): 18%
  Population Healthy Nuclei (%): 73%
  Population Hoechst High Intensity Objects (%): 2%
  Population Membrane Permeable-Phenotype (%): 3%
  Population Mitochondria Different-Phenotype (%): 2%
  Population Mitotic Cells (%): 23%
  Population Normal (%): 97%
  Population Pyknosed Nuclei (%): 7%
  Population Tubulin-Different-Phenotype (%): 2%
  Total Cell Count: 341
[6]
  Population Apoptotic (%): 92%
  Population Fragmented Nuclei (%): 14%
  Population Healthy Nuclei (%): 78%
  Population Hoechst High Intensity Objects (%): 1%
  Population Membrane Permeable-Phenotype (%): 7%
  Population Mitotic Cells (%): 7%
  Population Normal (%): 98%
  Population Tubulin-Different-Phenotype (%): 4%
  Total Cell Count: 185
[7]
  Population Apoptotic (%): 86%
  Population Fragmented Nuclei (%): 31%
  Population Healthy Nuclei (%): 62%
  Population Hoechst High Intensity Objects (%): 2%
  Population Membrane Permeable-Phenotype (%): 5%
  Population Mitochondria Different-Phenotype (%): 1%
  Population Mitotic Cells (%): 13%
  Population Normal (%): 97%
  Population Pyknosed Nuclei (%): 6%
  Population Tubulin-Different-Phenotype (%): 2%
  Total Cell Count: 240
[8]
  Population Apoptotic (%): 100%
  Population Fragmented Nuclei (%): 16%
  Population Healthy Nuclei (%): 80%
  Population Hoechst High Intensity Objects (%): 0%
  Population Membrane Permeable-Phenotype (%): 3%
  Population Mitochondria Different-Phenotype (%): 4%
  Population Mitotic Cells (%): 0%
  Population Normal (%): 100%
  Population Pyknosed Nuclei (%): 2%
  Population Tubulin-Different-Phenotype (%): 3%
  Total Cell Count: 103
[9]
  Population Apoptotic (%): 74%
  Population Fragmented Nuclei (%): 14%
  Population Healthy Nuclei (%): 78%
  Population Hoechst High Intensity Objects (%): 1%
  Population Membrane Permeable-Phenotype (%): 2%
  Population Mitochondria Different-Phenotype (%): 2%
  Population Mitotic Cells (%): 25%
  Population Normal (%): 98%
  Population Pyknosed Nuclei (%): 6%
  Population Tubulin-Different-Phenotype (%): 2%
  Total Cell Count: 484
[10]
  Population Apoptotic (%): 81%
  Population Fragmented Nuclei (%): 13%
  Population Healthy Nuclei (%): 76%
  Population Membrane Permeable-Phenotype (%): 5%
  Population Mitotic Cells (%): 18%
  Population Pyknosed Nuclei (%): 10%
  Population Tubulin-Different-Phenotype (%): 1%
  Total Cell Count: 253
[11]
  Population Apoptotic (%): 90%
  Population Fragmented Nuclei (%): 23%
  Population Healthy Nuclei (%): 70%
  Population Hoechst High Intensity Objects (%): 1%
  Population Membrane Permeable-Phenotype (%): 5%
  Population Mitochondria Different-Phenotype (%): 1%
  Population Mitotic Cells (%): 10%
  Population Normal (%): 98%
  Population Pyknosed Nuclei (%): 6%
  Population Tubulin-Different-Phenotype (%): 2%
  Total Cell Count: 333
[12]
  Population Apoptotic (%): 100%
  Population Fragmented Nuclei (%): 17%
  Population Healthy Nuclei (%): 74%
  Population Hoechst High Intensity Objects (%): 0%
  Population Membrane Permeable-Phenotype (%): 3%
  Population Mitochondria Different-Phenotype (%): 6%
  Population Mitotic Cells (%): 0%
  Population Normal (%): 100%
  Population Pyknosed Nuclei (%): 7%
  Total Cell Count: 152
